Converted amounts (≈) assume the structure as drawn.
Legend:
[1] = system: Mycobacterium tuberculosis; experiment: Antimycobacterial activity against Mycobacterium tuberculosis H37Rv ATCC 27294 at 12.5 ug/ml by microplate alamar blue assay relative to control; assay type: functional
[2] = system: Trichophyton mentagrophytes; experiment: Antifungal activity against Trichophyton mentagrophytes 445 after 120 hr by microdilution broth method; assay type: functional; conditions: Trichophyton mentagrophytes, 445, 120 h
In short: (§1)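 Broth microdilution in RPMI 1640 buffered to pH 7.0 with 0.165 M MOPS; compounds in DMSO, with compound-free controls. Strain subcultured and kept on Sabouraud dextrose agar at 4 °C. Conidia were suspended in sterile 0.85% saline, counted in a Bürker chamber to 1.0–5.0×10⁵ cfu ml⁻¹ stock, and diluted 1:20 in medium. Static incubation at 35 °C. MIC is 80% growth inhibition versus control.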

[3] = system: Trichophyton mentagrophytes; experiment: Antifungal activity against Trichophyton mentagrophytes 445 after 72 hr by microdilution broth method; assay type: functional; conditions: Trichophyton mentagrophytes, 445, 72 h; in short: as §1
Spinacia oleracea = experiment: Inhibition of photosynthesis in Spinacia oleracea (spinach) chloroplast assessed as reduction of oxygen evolution rate after 4 hr by spectrophotometric analysis; assay type: functional
In short: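 Oxygen evolution rate was measured in spinach chloroplasts at 30 mg l⁻¹, read spectrophotometrically with 2,6-dichlorophenol–indophenol as electron acceptor.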

Chlorella vulgaris [4] = experiment: Inhibition of photosynthesis in Chlorella vulgaris chloroplast assessed as reduction of oxygen evolution rate after 4 hr by spectrophotometric analysis; assay type: functional
Chlorella vulgaris [5] = experiment: Inhibition of photosynthesis in Chlorella vulgaris assessed as reduction of chlorophyll production at 0.1 mM/l after 7 days by spectrophotometric analysis; assay type: functional; conditions: 168 h
In short: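 Statically cultured Chlorella vulgaris suspensions were exposed to 0.1 mmol l⁻¹ compound, with 1% solvent in samples and control. After 7 days, chlorophyll was extracted into N,N-dimethylformamide and quantified spectrophotometrically.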

Nakaseomyces glabratus [6] = experiment: Antifungal activity against Candida glabrata 20/I after 48 hr by microdilution broth method; assay type: functional
In short: (§2)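 Broth microdilution in RPMI 1640 buffered to pH 7.0 with 0.165 M MOPS; compounds dissolved in DMSO; drug-free controls included. Strains were kept on Sabouraud dextrose agar at 4 °C and passaged onto SDA before testing. Yeasts, conidia or sporangiospores were suspended in 0.85% saline to a stock of 1.0–5.0×10⁵ cfu ml⁻¹, then diluted 1:20 in medium. Plates were incubated statically at 35 °C.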

Nakaseomyces glabratus [7] = experiment: Antifungal activity against Candida glabrata 20/I after 24 hr by microdilution broth method; assay type: functional; in short: as §2
Candida albicans [8] = experiment: Antifungal activity against Candida albicans ATCC 44859 after 48 hr by microdilution broth method; assay type: functional; conditions: ATCC 44859, 48 h; in short: as §2
Aspergillus fumigatus [9] = experiment: Antifungal activity against Aspergillus fumigatus 231 after 24 hr by microdilution broth method; assay type: functional; conditions: Aspergillus fumigatus, 231, 24 h; in short: as §2
Lichtheimia corymbifera [10] = experiment: Antifungal activity against Lichtheimia corymbifera 272 after 24 hr by microdilution broth method; assay type: functional; conditions: Lichtheimia corymbifera, 272, 24 h; in short: as §2
Trichosporon beigelii [11] = experiment: Antifungal activity against Trichosporon beigelii 1188 after 48 hr by microdilution broth method; assay type: functional; conditions: Trichosporon beigelii, 1188, 48 h; in short: as §2
Candida tropicalis [12] = experiment: Antifungal activity against Candida tropicalis 156 after 48 hr by microdilution broth method; assay type: functional; conditions: Candida tropicalis, 156, 48 h; in short: as §2
Pichia kudriavzevii [13] = experiment: Antifungal activity against Pichia kudriavzevii E 28 after 24 hr by microdilution broth method; assay type: functional; conditions: E 28, 24 h; in short: as §2
Candida tropicalis [14] = experiment: Antifungal activity against Candida tropicalis 156 after 24 hr by microdilution broth method; assay type: functional; conditions: Candida tropicalis, 156, 24 h; in short: as §2
Candida albicans [15] = experiment: Antifungal activity against Candida albicans ATCC 44859 after 24 hr by microdilution broth method; assay type: functional; conditions: ATCC 44859, 24 h; in short: as §2
Aspergillus fumigatus [16] = experiment: Antifungal activity against Aspergillus fumigatus 231 after 48 hr by microdilution broth method; assay type: functional; conditions: Aspergillus fumigatus, 231, 48 h; in short: as §2
Trichosporon beigelii [17] = experiment: Antifungal activity against Trichosporon beigelii 1188 after 24 hr by microdilution broth method; assay type: functional; conditions: Trichosporon beigelii, 1188, 24 h; in short: as §2
Lichtheimia corymbifera [18] = experiment: Antifungal activity against Lichtheimia corymbifera 272 after 48 hr by microdilution broth method; assay type: functional; conditions: Lichtheimia corymbifera, 272, 48 h; in short: as §2
Pichia kudriavzevii [19] = experiment: Antifungal activity against Pichia kudriavzevii E 28 after 48 hr by microdilution broth method; assay type: functional; conditions: E 28, 48 h; in short: as §2

SMILES	inhibition at 12.5 µg/mL [1] [%]	MIC80 [2] [µM]	MIC80 [3] [µM]	IC50 (Spinacia oleracea) [µM]	IC50 (Chlorella vulgaris [4]) [µM]	inhibition at 100 µM (Chlorella vulgaris [5]) [%]	other results
O=C(/C=C/c1ccc(O)cc1)c1cnccn1	42	125 (≈ 28.3 µg/mL)	62.5 (≈ 14.1 µg/mL)				
CC(C)Cc1cnc(C(=O)/C=C/c2ccc(O)cc2)cn1	63	> 500	> 500	235	232	35	
CCCCc1cnc(C(=O)/C=C/c2ccc(O)cc2)cn1	51	62.5 (≈ 17.6 µg/mL)	31.2 (≈ 8.82 µg/mL)	306	265	10	
CCCc1cnc(C(=O)/C=C/c2ccc(O)cc2)cn1	35	62.5 (≈ 16.8 µg/mL)	31.2 (≈ 8.38 µg/mL)	399	514	12	
CN(C)c1ccc(/C=C/C(=O)c2cnccn2)cc1	26	> 62.5	> 62.5				
CC(C)Cc1cnc(C(=O)/C=C/c2ccc(N(C)C)cc2)cn1	10	> 250	250 (≈ 77.4 µg/mL)				
CCCCc1cnc(C(=O)/C=C/c2ccc(N(C)C)cc2)cn1	0	> 250	> 250				
CCCc1cnc(C(=O)/C=C/c2ccc(N(C)C)cc2)cn1	8	> 250	> 250				
CCCCCCCCSc1cc(C(N)=S)ccn1				72	48	100	
CC(C)(C)c1ncc(C(=O)Nc2cc(O)cc(Cl)c2)nc1Cl				105	99		
CC(C)(C)c1cnc(C(=O)Nc2cccc(O)c2)cn1				478	329		
COc1cc(/C=C/C(=O)c2cnccn2)ccc1O	35		125 (≈ 32 µg/mL)				
COc1cc(/C=C/C(=O)c2cnc(CC(C)C)cn2)ccc1O	53		250 (≈ 78.1 µg/mL)				
CCCCc1cnc(C(=O)/C=C/c2ccc(O)c(OC)c2)cn1	45		> 100				
CCCc1cnc(C(=O)/C=C/c2ccc(O)c(OC)c2)cn1	20		> 125				
O=C(/C=C/c1ccccc1O)c1cnccn1	55	31.2 (≈ 7.07 µg/mL)	15.6 (≈ 3.53 µg/mL)				MIC80 (Nakaseomyces glabratus [6]): 250 µM (≈ 56.6 µg/mL); MIC80 (Nakaseomyces glabratus [7]): 125 µM (≈ 28.3 µg/mL); MIC80 (Candida albicans [8]): 62.5 µM (≈ 14.1 µg/mL); MIC80 (Aspergillus fumigatus [9]): 125 µM (≈ 28.3 µg/mL); MIC80 (Lichtheimia corymbifera [10]): 125 µM (≈ 28.3 µg/mL); MIC80 (Trichosporon beigelii [11]): 250 µM (≈ 56.6 µg/mL); MIC80 (Candida tropicalis [12]): 250 µM (≈ 56.6 µg/mL); MIC80 (Pichia kudriavzevii [13]): 125 µM (≈ 28.3 µg/mL); MIC80 (Candida tropicalis [14]): 125 µM (≈ 28.3 µg/mL); MIC80 (Candida albicans [15]): 62.5 µM (≈ 14.1 µg/mL); MIC80 (Aspergillus fumigatus [16]): 250 µM (≈ 56.6 µg/mL); MIC80 (Trichosporon beigelii [17]): 125 µM (≈ 28.3 µg/mL); MIC80 (Lichtheimia corymbifera [18]): 250 µM (≈ 56.6 µg/mL); MIC80 (Pichia kudriavzevii [19]): 250 µM (≈ 56.6 µg/mL)
CC(C)Cc1cnc(C(=O)/C=C/c2ccccc2O)cn1	20		31.2 (≈ 8.82 µg/mL)	144	63	92	
CCCCc1cnc(C(=O)/C=C/c2ccccc2O)cn1	33	15.6 (≈ 4.41 µg/mL)	3.91 (≈ 1.1 µg/mL)	184	147	89	
CCCc1cnc(C(=O)/C=C/c2ccccc2O)cn1	50	7.81 (≈ 2.1 µg/mL)	7.81 (≈ 2.1 µg/mL)	187	100	68	
CC(=O)N1CCN(c2ccc(OCC3COC(Cn4ccnc4)(c4ccc(Cl)cc4Cl)O3)cc2)CC1 (centres undefined) [KETOCONAZOLE]		1.95 (≈ 1.04 µg/mL)	0.24 (≈ 0.128 µg/mL)				MIC80 (Nakaseomyces glabratus [6]): 1.95 µM (≈ 1.04 µg/mL); MIC80 (Nakaseomyces glabratus [7]): 0.49 µM (≈ 0.26 µg/mL); MIC80 (Candida albicans [8]): ≤ 0.06 µM; MIC80 (Aspergillus fumigatus [9]): 7.81 µM (≈ 4.15 µg/mL); MIC80 (Lichtheimia corymbifera [10]): 15.6 µM (≈ 8.31 µg/mL); MIC80 (Trichosporon beigelii [11]): ≤ 0.06 µM; MIC80 (Candida tropicalis [12]): 7.81 µM (≈ 4.15 µg/mL); MIC80 (Pichia kudriavzevii [13]): 1.95 µM (≈ 1.04 µg/mL); MIC80 (Candida tropicalis [14]): 3.91 µM (≈ 2.08 µg/mL); MIC80 (Candida albicans [15]): ≤ 0.06 µM; MIC80 (Aspergillus fumigatus [16]): 7.81 µM (≈ 4.15 µg/mL); MIC80 (Trichosporon beigelii [17]): ≤ 0.06 µM; MIC80 (Lichtheimia corymbifera [18]): 15.6 µM (≈ 8.31 µg/mL); MIC80 (Pichia kudriavzevii [19]): 1.95 µM (≈ 1.04 µg/mL)
NC(=O)c1cnccn1 [PYRAZINAMIDE]	100						

Source: ChEMBL document CHEMBL3046412, “Ring substituted 3-phenyl-1-(2-pyrazinyl)-2-propen-1-ones as potential photosynthesis-inhibiting, antifungal and antimycobacterial agents” (Farmaco, 2002)
